PKA-R2B act – activators of human PKA-R2B complex. AID 504700. PKA-R2B holoenzyme dissociation, Cy5-IP20 fluorescence polarization; R2B truncated from residue 108, S112A mutant; 0% DMSO only, 100% 113 µM cGMP. activation, % at 11.4 µM. P22694+P31323. 340,000 compounds, 0.079% hits;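 active means activation above a cutoff set at the mean over all compounds plus 3 SD, cut at about 18% in these data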;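 further: higher means more holoenzyme dissociation and a rise in polarization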
CAL PDZ FP-1 – blocks peptide binding to the human CAL PDZ domain; Q9HD26; purified CAL PDZ, TMR-peptide fluorescence polarization, 1 h; inhibition, % at 24.9 µM; 300,000 compounds, 0.92% hits; AID 602252;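 active means mean inhibition of at least 30% with at least half of replicates also reaching 30%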;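 further: 0% = DMSO neutral control and 100% = excess unlabeled competitor peptide PRC23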
dFosB act – activators of mouse delta FosB homodimer. P13346. purified delta FosB, TAMRA-CDK5 oligo fluorescence polarization; percent of positive-control signal above neutral wells. activation, % at 25 µM. 340,000 compounds, 0.99% hits;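 active means mean activation above about 17%, with every replicate also reaching it, limit read from the data, passing the limit was not always enough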
PKA-R1A act – activates the PKA-R1A holoenzyme complex; P00514+P68181; PKA-R1A dissociation, Cy5-IP20 fluorescence polarization; scaled: DMSO 0%, 113 µM cGMP 100%; activation, % at 11.4 µM; 340,000 compounds, 0.083% hits; AID 504707;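 active means percent activation above the mean of all tested compounds plus 3 SD, cut at about 19% in these data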;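 further: higher means more PKAc released from R1A so a rise in polarization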
NTR1 agonist – NTR1 (human) agonism | 330,000 compounds, 0.17% hits | P30989 | NTR1-U2OS beta-arrestin-GFP spot imaging, agonist mode | AID 493036 | activation, % at 20 µM;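 active means activation at or above 40% of the spot to cytoplasm intensity ratio, with at least 20 cells analyzed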;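 further: 0% = DMSO without peptide and 100% = 100 nM NTR1 peptide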
Target sequence (P30989 whole entry, looked up): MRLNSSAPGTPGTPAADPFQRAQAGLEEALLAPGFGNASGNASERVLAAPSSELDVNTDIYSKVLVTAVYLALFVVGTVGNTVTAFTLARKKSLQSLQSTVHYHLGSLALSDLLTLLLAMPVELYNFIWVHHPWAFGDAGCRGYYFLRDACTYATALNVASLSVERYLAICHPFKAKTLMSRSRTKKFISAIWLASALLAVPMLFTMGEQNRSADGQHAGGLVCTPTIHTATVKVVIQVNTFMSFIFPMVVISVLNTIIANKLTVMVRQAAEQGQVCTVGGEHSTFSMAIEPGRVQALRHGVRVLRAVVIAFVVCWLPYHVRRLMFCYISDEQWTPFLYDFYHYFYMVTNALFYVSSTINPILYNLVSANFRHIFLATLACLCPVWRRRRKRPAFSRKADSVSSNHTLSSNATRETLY
CAL PDZ FP-2 – blocks peptide binding to human CAL PDZ domain; purified CAL PDZ, TMR-peptide fluorescence polarization, 1 h; inhibition, % at 20 µM; 330,000 compounds, 0.02% hits; AID 504414;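 active means highest replicate inhibition of at least 40%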;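 further: plate controls were DMSO neutral control wells for no effect and unlabeled competitor peptide control wells for full effect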
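Test system: tagged CAL PDZ domain / Buffer or medium: sodium phosphate/NaCl buffer pH 7.4 with TCEP, IgG, Thesit / Reagent: TMR-labelled reporter peptide T*-PRC34 bound in PDZ groove / Compound dosing: single point, 20 µM / Schedule: 1 h incubation at room temperature before polarization reading / Technique: fluorescence polarization (mP) / Benchmarks: unlabelled peptide, DMSO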
An asterisk follows results filed as active; nt = no result shown; + = active, no number. This is a sample that favours compounds with a hit; in the whole collection about 2% have one here.

SMILES | PKA-R2B act | CAL PDZ FP-1 | dFosB act | PKA-R1A act | NTR1 agonist | CAL PDZ FP-2
CCN(CC)S(=O)(=O)c1cc(NC(=O)C2CC(=O)N(Cc3ccccc3)C2)ccc1Cl (centres undefined) | -0.3 | nt | -7.8 | 2.0 | 0.9 | -0.7
O=C(C1=NN[C@@H]2C(=O)N(c3ccccc3C(F)(F)F)C(=O)[C@H]12)c1cnccn1 | -0.2 | 122.6* | 6.1 | -4.2 | 0.5 | -1.2
Cc1c(C(=O)N2CCN(c3ccc(F)cc3)CC2)sc2nc3n(c(=O)c12)CCC3 | -2.6 | 86.1* | -0.8 | -9.4 | -1.0 | 0.1
Cc1ccc(C(=O)N2CC(C)CC(C)C2)cc1NC1=NC2CS(=O)(=O)CC2S1 (centres undefined) | -6.1 | 9.3 | 4.9 | 4.5 | 3.0 | -0.8
CCOC(=O)c1cnc2ncnn2c1N | -4.9 | 51.5* | 1.7 | 3.7 | -0.7 | 0.5
CC(=O)NC(CC(=O)N1CCCC1)c1ccccc1 (centres undefined) | -8.3 | nt | 0.2 | -16.7 | -0.1 | -0.5
CCCCCCCCNS(=O)(=O)CCNCc1ccco1 | 6.4 | -1.4 | -7.9 | 1.9 | nt | -1.1
O=C(Oc1c(Cl)cc(Cl)c2cccnc12)N1CCOCC1 | 0.9 | -1.4 | -6.3 | -7.6 | -0.8 | -0.7
Cc1ccc(C)c(S(=O)(=O)N2CCCOC2CNC(=O)C(=O)NCCc2ccco2)c1 (centres undefined) | 2.3 | 68.8* | -7.8 | 2.7 | 1.1 | 1.0
CCCCc1ccc(NC(=O)CSc2nc(=O)n(CCN(CC)CC)c3c2CCC3)cc1 | -10.1 | 3.5 | -2.2 | -5.6 | 3.7 | -2.4
c1ccc(C2=Nn3c(nnc3-c3cc(-c4ccccc4)n[nH]3)SC2)cc1 | 2.4 | nt | -24.0 | -3.4 | 27.4 | -14.5
O=C1CS/C(=N/N=C/c2ccccc2)N1c1ccc(O)cc1 | 11.6 | 79.4* | -0.3 | -1.7 | -1.7 | nt
COc1ccc(NC(=O)CSc2nnc(C)n2Cc2ccccc2)cc1 | -8.4 | -14.0 | 0.0 | -2.6 | -0.1 | -2.0
O=C(Cc1ccccc1)c1c[nH]c(C(=O)C(Cl)(Cl)Cl)c1 | -10.4 | 167.9* | -2.2 | -4.1 | -0.8 | 0.6
Cc1ccc(N(CC(=O)N2CCOCC2)S(C)(=O)=O)cc1 | -0.3 | 2.7 | -8.0 | 4.4 | -0.7 | -0.4
C/C(=N\NC(=O)CNc1cccc2ccccc12)c1ccccc1 | -3.9 | 31.0* | -6.4 | -13.1 | -0.3 | 0.2
FC(F)(F)c1cccc(NC(=S)N(CCCN2CCCC2)Cc2cccn2Cc2ccc(Cl)cc2)c1 | -0.7 | -1.6 | 44.5* | -4.5 | 27.3 | -0.7
O=c1[nH]c(N/N=C\c2ccc3c(c2)OCO3)nc2ccccc12 | 1.5 | -4.0 | 34.4* | 10.8 | -1.8 | -2.9
Cc1ccnc(NS(=O)(=O)c2ccc(NC(=O)Cc3ccc(Br)cc3)cc2)n1 | 12.8 | nt | -6.0 | 2.0 | -2.0 | -1.1
O=C(CCN1C(=O)/C(=C/c2cccs2)SC1=S)N1CCCCC1 | 13.1 | 85.4* | -2.1 | -9.9 | 12.9 | -0.7
CC1(C)CC(NC(=O)C2CCC(=O)N(Cc3ccccc3F)C2)CC(C)(C)C1 (centres undefined) | 1.4 | -0.2 | -17.9 | -4.0 | 0.5 | -0.4
COc1ccc(-c2ccnc3[nH]n(-c4ccccc4)c(=O)c23)cc1 | -11.0 | 59.7* | 4.7 | 7.7 | 0.1 | -1.0
COc1cccc(N=Nc2c(N)[nH]n3c(=O)cc(-c4ccccc4)nc23)c1 | 3.4 | 63.4* | -10.5 | -2.2 | 7.6 | -0.8
COc1ccc(S(=O)(=O)N/N=C(/C)c2cccc(NC(=O)c3ccccc3Cl)c2)cc1 | 6.6 | 43.0* | 0.0 | 4.9 | -0.6 | -1.2
CC(C)CCN1C(=O)C2(OCCCO2)c2cc(Cl)ccc21 | -2.8 | -6.5 | 0.7 | -15.6 | 5.0 | 0.0
SMILES | PKA-R2B act | CAL PDZ FP-1 | dFosB act | PKA-R1A act | NTR1 agonist | CAL PDZ FP-2
CN(C)c1ccc(C=c2c3ccccc3n3c2cc(-c2ccccc2)[n+]3C)cc1 | 9.1 | -14.5 | 100.1* | 0.4 | nt | 23.5
O=C(Cc1ccccc1)NCC(=O)N1CCC2(CC1)NCCc1[nH]cnc12 | 1.8 | -7.2 | -1.1 | 0.3 | -0.1 | -2.2
COc1ccccc1C(=O)COC(=O)Cc1n[nH]c(=O)c2ccccc12 | -4.4 | 31.1* | -3.4 | -8.0 | 0.9 | -3.4
CSc1cccc(NC(=O)CNS(=O)(=O)c2ccccc2)c1 | -5.6 | nt | -6.4 | -13.5 | 0.2 | -1.2
CCCCNC(=O)c1c(CSc2ccccc2)noc1C(=O)NCc1ccccc1 | -0.5 | -2.7 | -4.3 | -8.5 | 0.2 | -1.6
COc1ccc(C(=O)Cn2cnc3ccccc3c2=O)cc1OC | -3.7 | -1.3 | -11.3 | -5.4 | 0.0 | -1.5
CC1=C(C(=O)Nc2ccc(CC(=O)NCc3ccc(OC(C)C)cc3)cc2)SCCO1 | -3.2 | -0.8 | -0.9 | -6.0 | -0.6 | -1.7
CN(C)c1ccc(C=c2c3ccccc3n3c2c2c([n+]3C)CCCC2)cc1 | -0.5 | 0.4 | 85.8* | -0.5 | nt | 12.0
CCc1nn(CC(=O)N2CCCCCC2)c(=O)c2cc3ccccc3n12 | 1.8 | 0.8 | -8.2 | 4.3 | 0.6 | -2.7
NS(=O)(=O)c1ccc(NC(=O)COC(=O)CCCN2C(=O)c3cccc4cccc(c34)C2=O)cc1 | -2.7 | 60.0* | -0.1 | 11.7 | 0.1 | -1.6
CCOc1ccc(NC(=O)CNC(=O)c2nn(-c3ccc(OC)cc3)c(=O)c3ccccc23)cc1 | -3.1 | -2.2 | -1.0 | -6.4 | 1.6 | -1.2
Cc1nnsc1C(=O)N1CCN(c2ccc(F)cc2)CC1 | 0.5 | 36.8* | 2.3 | -3.1 | -0.9 | -0.2
O=C(CCN1C(=O)/C(=C/c2ccccc2)SC1=S)NCCc1ccc(O)cc1 | -1.5 | -3.1 | -1.5 | -13.0 | 1.4 | 0.0
O=C(CNc1ccc2ccccc2c1)N/N=C/c1ccc(C(=O)O)cc1 | -6.0 | -3.3 | -8.2 | -12.2 | -1.6 | -2.0
O=C(NC1CCN(C(=O)Nc2cccc(Cl)c2)CC1)c1ccco1 | -0.1 | 58.1* | 0.4 | -3.8 | 2.0 | -0.1
COc1ccccc1N1CCN(S(=O)(=O)c2ccc3c(c2)NC(=O)C(C)S3)CC1 (centres undefined) | 8.0 | 113.7* | -5.9 | 2.1 | 2.1 | -0.5
COc1ccc(Cl)cc1NC(=O)NC1CCCCC1 | -8.3 | -3.1 | 4.5 | -1.6 | 5.1 | -0.2
O=C(NC1CCCC1)C(c1ccccc1)N(Cc1ccc(F)cc1)C(=O)c1csnn1 (centres undefined) | -1.2 | -6.3 | -4.4 | 1.9 | 0.5 | -2.0
CCOC(=O)c1cccc(-n2cccc2/C=C2\NC(=O)N(CC(=O)O)C2=O)c1 | -2.6 | -8.9 | -8.0 | -5.9 | -0.1 | -0.2
CCOc1ccc(C(C(=O)NCC2CCCO2)N(Cc2ccccc2)C(=O)c2snc(C(N)=O)c2N)cc1 (centres undefined) | -5.2 | 88.0* | -31.3 | -0.1 | 2.6 | -0.1
